From ChEMBL document CHEMBL1137706, “Design, synthesis, and anti-tumor evaluation of novel symmetrical bis-benzimidazoles” (Eur J Med Chem, 2009)

Legend:
Type in all cases: functional, cell-based
[1] = tested on: BGC-823; assay: Antitumor activity against human BGC823 cells after 72 hrs by MTT assay; details: BGC-823, 72 h
Method in brief: (§1)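 Cells grown in RPMI1640 with 10% fetal bovine serum, seeded at 4.0 × 10^4 cells/well and left 4 h at 37 °C, 5% CO2 to adhere. Compound then added and incubation continued 72 h at 37 °C, 5% CO2. Viability read by standard MTT assay.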

[2] = tested on: HeLa; assay: Antitumor activity against human HeLa cells after 72 hrs by MTT assay; method in brief: as §1
[3] = tested on: SK-OV-3; assay: Antitumor activity against human SKOV3 cells after 72 hrs by MTT assay; details: SK-OV-3, 72 h; method in brief: as §1

| SMILES | IC50 [1] [µM] | IC50 [2] [µM] | IC50 [3] [µM] |
| --- | --- | --- | --- |
| c1ccc(CSc2nc3ccc(-c4ccc5nc(SCc6ccccn6)[nH]c5c4)cc3[nH]2)nc1 | 16.4 | 7.1 | 38.6 |
| COc1c(C)cnc(CSc2nc3ccc(-c4ccc5nc(SCc6ncc(C)c(OC)c6C)[nH]c5c4)cc3[nH]2)c1C | > 50 | > 50 | 2.95 |
| CC(=O)O[C@H]1C(=O)[C@@]2(C)[C@H]([C@H](OC(=O)c3ccccc3)[C@]3(O)C[C@H](OC(=O)[C@H](O)[C@@H](NC(=O)c4ccccc4)c4ccccc4)C(C)=C1C3(C)C)[C@]1(OC(C)=O)CO[C@@H]1C[C@@H]2O [PACLITAXEL] | – | – | 0.00134 |
| COc1ccnc(CSc2nc3ccc(-c4ccc5nc(SCc6nccc(OC)c6C)[nH]c5c4)cc3[nH]2)c1C | > 50 | > 50 | > 50 |
| Clc1ccc(CSc2nc3ccc(-c4ccc5nc(SCc6ccc(Cl)nc6)[nH]c5c4)cc3[nH]2)cn1 | > 50 | > 50 | > 50 |
| Cc1c(OCC(F)(F)F)ccnc1CSc1nc2ccc(-c3ccc4nc(SCc5nccc(OCC(F)(F)F)c5C)[nH]c4c3)cc2[nH]1 | > 50 | 18.3 | 23 |
| COc1ccnc(CSc2nc3ccc(-c4ccc5nc(SCc6nccc(OC)c6OC)[nH]c5c4)cc3[nH]2)c1OC | > 50 | > 50 | > 50 |
| c1cc(CSc2nc3ccc(-c4ccc5nc(SCc6ccncc6)[nH]c5c4)cc3[nH]2)ccn1 | 11 | 32.4 | 2.81 |
| c1cncc(CSc2nc3ccc(-c4ccc5nc(SCc6cccnc6)[nH]c5c4)cc3[nH]2)c1 | > 50 | > 50 | 8.73 |
| CCOc1ccnc(CSc2nc3ccc(-c4ccc5nc(SCc6nccc(OCC)c6C)[nH]c5c4)cc3[nH]2)c1C | > 50 | > 50 | > 50 |
| COc1c(Cl)ccnc1CSc1nc2ccc(-c3ccc4nc(SCc5nccc(Cl)c5OC)[nH]c4c3)cc2[nH]1 | > 50 | 45.4 | > 50 |
